ChEMBL document CHEMBL3243962, “Antileukemic activity of derivatives of 1,2-dimethyl-3,4-bis(hydroxymethyl)-5-phenylpyrrole bis(N-methylcarbamate)” (J Med Chem, 1979)
Active and inactive are the calls of the source.

Legend:
Mus musculus [1] = experiment: Toxicity in mouse P388 cells allografted CD2F1 mouse assessed as body weight loss at 50 mg/kg, ip of total 9 doses starting 24 hrs post tumor inoculation measured on day 5 of inoculation relative to control; format: organism-based; set-up: dose 50 mg/kg, route intraperitoneal; conditions: in vivo
In short: (§1)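 Male CD2F1 mice inoculated ip with 6×10^6 P388 leukemia cells. Compounds given ip as distilled water–Tween 80 suspension, nine daily doses starting 24 h after inoculation; six mice per dose group. Treated-minus-control body-weight change (T − C) and toxicity-day survivors recorded on day 5 (4 days after first dose).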

P388 [2] = experiment: Antitumor activity against mouse P388 cells allografted in CD2F1 mouse assessed as increase in mouse survival at 50 mg/kg, ip of total 9 doses starting 24 hrs post tumor inoculation measured on day 5 of inoculation relative to control; format: functional; conditions: route intraperitoneal
In short: (§2)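 Male CD2F1 mice inoculated ip with 6×10^6 P388 leukemia cells. Dosing was ip as a suspension in distilled water–Tween 80, nine daily doses starting 24 h after inoculation. Activity was read as median survival time of treated vs control mice (% T/C); % T/C ≥ 120 was considered significant. Groups were 6 mice.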

Mus musculus [3] = experiment: Toxicity in mouse P388 cells allografted CD2F1 mouse assessed as mouse survival at 50 mg/kg, ip of total 9 doses starting 24 hrs post tumor inoculation measured on day 5 of inoculation relative to control; format: organism-based; set-up: dose 50 mg/kg, route intraperitoneal; conditions: in vivo
In short: (§3)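 Male CD2F1 mice bearing ip P388 leukemia (6×10^6 cells) were dosed ip with nine daily doses in distilled water–Tween 80 suspension, starting 24 h after inoculation. Survivors per group of 6 were counted on day 5, i.e. 4 days after the first dose. Body-weight change of treated minus control mice was also recorded.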

Mus musculus [4] = experiment: Toxicity in mouse P388 cells allografted CD2F1 mouse assessed as mouse survival at 12.5 mg/kg, ip of total 9 doses starting 24 hrs post tumor inoculation measured on day 5 of inoculation relative to control; format: organism-based; set-up: dose 12.5 mg/kg, route intraperitoneal; conditions: in vivo; in short: as §3
Mus musculus [5] = experiment: Toxicity in mouse P388 cells allografted CD2F1 mouse assessed as body weight loss at 12.5 mg/kg, ip of total 9 doses starting 24 hrs post tumor inoculation measured on day 5 of inoculation relative to control; format: organism-based; set-up: dose 12.5 mg/kg, route intraperitoneal; conditions: in vivo; in short: as §1
Mus musculus [6] = experiment: Toxicity in mouse P388 cells allografted CD2F1 mouse assessed as body weight loss at 6.25 mg/kg, ip of total 9 doses starting 24 hrs post tumor inoculation measured on day 5 of inoculation relative to control; format: organism-based; set-up: dose 6.25 mg/kg, route intraperitoneal; conditions: in vivo; in short: as §1
Mus musculus [7] = experiment: Toxicity in mouse P388 cells allografted CD2F1 mouse assessed as body weight loss at 100 mg/kg, ip of total 9 doses starting 24 hrs post tumor inoculation measured on day 5 of inoculation relative to control; format: organism-based; set-up: dose 100 mg/kg, route intraperitoneal; conditions: in vivo; in short: as §1
Mus musculus [8] = experiment: Toxicity in mouse P388 cells allografted CD2F1 mouse assessed as body weight loss at 25 mg/kg, ip of total 9 doses starting 24 hrs post tumor inoculation measured on day 5 of inoculation relative to control; format: organism-based; set-up: dose 25 mg/kg, route intraperitoneal; conditions: in vivo; in short: as §1
P388 [9] = experiment: Antitumor activity against mouse P388 cells allografted in CD2F1 mouse assessed as increase in mouse survival at 100 mg/kg, ip of total 9 doses starting 24 hrs post tumor inoculation measured on day 5 of inoculation relative to control; format: functional; conditions: route intraperitoneal; in short: as §2
Mus musculus [10] = experiment: Toxicity in mouse P388 cells allografted CD2F1 mouse assessed as mouse survival at 6.25 mg/kg, ip of total 9 doses starting 24 hrs post tumor inoculation measured on day 5 of inoculation relative to control; format: organism-based; set-up: dose 6.25 mg/kg, route intraperitoneal; conditions: in vivo; in short: as §3
P388 [11] = experiment: Antitumor activity against mouse P388 cells allografted in CD2F1 mouse assessed as increase in mouse survival at 12.5 mg/kg, ip of total 9 doses starting 24 hrs post tumor inoculation measured on day 5 of inoculation relative to control; format: functional; conditions: route intraperitoneal; in short: as §2
P388 [12] = experiment: Antitumor activity against mouse P388 cells allografted in CD2F1 mouse assessed as increase in mouse survival at 25 mg/kg, ip of total 9 doses starting 24 hrs post tumor inoculation measured on day 5 of inoculation relative to control; format: functional; conditions: route intraperitoneal; in short: as §2
P388 [13] = experiment: Antitumor activity against mouse P388 cells allografted in CD2F1 mouse assessed as increase in mouse survival at 6.25 mg/kg, ip of total 9 doses starting 24 hrs post tumor inoculation measured on day 5 of inoculation relative to control; format: functional; conditions: route intraperitoneal; in short: as §2
Mus musculus [14] = experiment: Toxicity in mouse P388 cells allografted CD2F1 mouse assessed as mouse survival at 25 mg/kg, ip of total 9 doses starting 24 hrs post tumor inoculation measured on day 5 of inoculation relative to control; format: organism-based; set-up: dose 25 mg/kg, route intraperitoneal; conditions: in vivo; in short: as §3
Klebsiella pneumoniae = experiment: Antimicrobial activity against Klebsiella pneumoniae ATCC 23357 at 1 mg after 24 hrs by disk sensitivity assay; format: functional, organism-based
In short: (§4)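 Bacteria grown 24 h in trypticase soy broth; 1 mL used to seed a lawn on trypticase soy agar. Sterile 6 mm paper disks carrying 1 mg test compound placed on agar, incubated 24 h at 37 °C, then zone of inhibition around each disk measured.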

Staphylococcus aureus = experiment: Antimicrobial activity against Staphylococcus aureus ATCC 25923 at 1 mg after 24 hrs by disk sensitivity assay; format: functional, organism-based; in short: as §4
Escherichia coli = experiment: Antimicrobial activity against Escherichia coli ATCC 25922 at 1 mg after 24 hrs by disk sensitivity assay; format: functional, organism-based; in short: as §4
Salmonella typhimurium = experiment: Antimicrobial activity against Salmonella typhimurium ATCC 14028 at 1 mg after 24 hrs by disk sensitivity assay; format: functional, organism-based; conditions: Salmonella enterica subsp. enterica serovar Typhimurium; in short: as §4
Proteus vulgaris = experiment: Antimicrobial activity against Proteus vulgaris ATCC 6380 at 1 mg after 24 hrs by disk sensitivity assay; format: functional, organism-based; in short: as §4
Serratia marcescens = experiment: Antimicrobial activity against Serratia marcescens ATCC 8100 at 1 mg after 24 hrs by disk sensitivity assay; format: functional, organism-based; in short: as §4
[15] = system: Staphylococcus epidermidis; experiment: Antimicrobial activity against Staphylococcus epidermidis ATCC 12228 at 1 mg after 24 hrs by disk sensitivity assay; format: functional, organism-based; in short: as §4
Enterobacter cloacae = experiment: Antimicrobial activity against Enterobacter cloacae ATCC 23355 at 1 mg after 24 hrs by disk sensitivity assay; format: functional, organism-based; in short: as §4

## CNC(=O)OCc1c(COC(=O)NC)c(-c2ccc(N)cc2)n(C)c1C
Mus musculus [1]
  Activity: 2.5 g
P388 [2]
  T/C: 119%
Mus musculus [3]
  Activity: Non-toxic
Mus musculus [4]
  Activity: Non-toxic
Mus musculus [5]
  Activity: 0.1 g
Mus musculus [6]
  Activity: 0.7 g
Mus musculus [7]
  Activity: 3.5 g
Mus musculus [8]
  Activity: 0.4 g
P388 [9]
  T/C: 135%
Mus musculus [10]
  Activity: Non-toxic
P388 [11]
  T/C: 98%
P388 [12]
  T/C: 100%
P388 [13]
  T/C: 92%

## CNC(=O)OCc1c(COC(=O)NC)c(-c2ccccc2)n(C)c1C
Mus musculus [1]
  Activity: 4.6 g
P388 [2]
  T/C: 90%
Mus musculus [14]
  Activity: Non-toxic
Mus musculus [3]
  Activity: Non-toxic
Mus musculus [4]
  Activity: Non-toxic
Mus musculus [5]
  Activity: 3.3 g
Mus musculus [6]
  Activity: 2.5 g
Mus musculus [7]
  Activity: 6 g
Mus musculus [8]
  Activity: 3.9 g
P388 [9]
  T/C: <70%
Mus musculus [10]
  Activity: Non-toxic
P388 [11]
  T/C: 130%
P388 [12]
  T/C: 145%
P388 [13]
  T/C: 135%

## CNC(=O)OCc1c(COC(=O)NC)c(-c2ccc([N+](=O)[O-])cc2)n(C)c1C
Mus musculus [1]
  Activity: 6.6 g
P388 [2]
  T/C: < 90%
Klebsiella pneumoniae
  Activity: inactive
Staphylococcus aureus
  Activity: inactive
Mus musculus [14]
  Activity: Non-toxic
Escherichia coli
  Activity: inactive
Salmonella typhimurium
  Activity: inactive
Mus musculus [4]
  Activity: Non-toxic
Mus musculus [5]
  Activity: 4.1 g
Mus musculus [6]
  Activity: 2.9 g
Proteus vulgaris
  Activity: inactive
Mus musculus [7]
  Activity: 4.4 g
Mus musculus [8]
  Activity: 5.5 g
Mus musculus [10]
  Activity: Non-toxic
Serratia marcescens
  Activity: inactive
[15]
  Activity: inactive
Enterobacter cloacae
  Activity: inactive
P388 [11]
  T/C: 169%
P388 [12]
  T/C: <90%
P388 [13]
  T/C: 153%

## CNC(=O)OCc1c(COC(=O)NC)c(-c2ccc(C(C)(C)C)cc2)n(C)c1C
Mus musculus [1]
  Activity: 5.1 g
P388 [2]
  T/C: 97%
Klebsiella pneumoniae
  Activity: inactive
Staphylococcus aureus
  Activity: inactive
Mus musculus [14]
  Activity: Non-toxic
Escherichia coli
  Activity: inactive
Salmonella typhimurium
  Activity: inactive
Mus musculus [4]
  Activity: Non-toxic
Mus musculus [5]
  Activity: 3.8 g
Mus musculus [6]
  Activity: 2 g
Proteus vulgaris
  Activity: inactive
Mus musculus [7]
  Activity: 4.4 g
Mus musculus [8]
  Activity: 4 g
Mus musculus [10]
  Activity: Non-toxic
Serratia marcescens
  Activity: inactive
[15]
  Activity: inactive
Enterobacter cloacae
  Activity: inactive
P388 [11]
  T/C: 155%
P388 [12]
  T/C: 158%
P388 [13]
  T/C: 152%

## CNC(=O)OCc1c(COC(=O)NC)c(-c2ccc(Cl)cc2)n(C)c1C
Mus musculus [1]
  Activity: 5.7 g
P388 [2]
  T/C: 165%
Mus musculus [14]
  Activity: Non-toxic
Mus musculus [3]
  Activity: Non-toxic
Mus musculus [4]
  Activity: Non-toxic
Mus musculus [5]
  Activity: 3.2 g
Mus musculus [6]
  Activity: 3.4 g
Mus musculus [7]
  Activity: 7.5 g
Mus musculus [8]
  Activity: 4.4 g
Mus musculus [10]
  Activity: Non-toxic
P388 [11]
  T/C: 155%
P388 [12]
  T/C: 153%
P388 [13]
  T/C: 155%
